Assay results: ChEMBL document CHEMBL4665714 (Bioorg Med Chem Lett, 2020)
The source made the active and inactive calls. The rule behind the calls is not given here.

Assays:
[1] = tested on: ARPE-19; experiment: Cytoprotective activity against human ARPE-19 cells assessed as reduction in all-trans-retinal induced cytotoxicity at 18 to 90 uM incubated for 6 hrs in presence of all-trans-retinal by CellTiter-Glo luminescent cell viability assay; assay type: functional, cell-based; conditions: dose microM 18-90, time 6.0 hrs
[2] = biological target: Retinoid isomerohydrolase (Bos taurus) (UniProt Q28175); experiment: Potency index, ratio of (R)-MB001 EC50 to test compound EC50 for inhibition of RPE65 in bovine RPE microsomes assessed as reduction in 11-cis-retinol production using all-trans-retinol as substrate pre-incubated with enzyme for 5 mins followed by further incubation with all-trans-retinol for 1 hr by normal phase HPLC analysis; conditions: Retina, Microsome, time 65.0 min
[3] = tested on: ARPE-19; experiment: Cytoprotective activity against human ARPE-19 cells assessed as reduction in all-trans-retinal induced cytotoxicity by measuring cell surveillance rate at 90 uM incubated for 6 hrs in presence of all-trans-retinal by CellTiter-Glo luminescent cell viability assay relative to control; assay type: functional
Outline: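 ARPE-19 (human RPE line) cells given test agent at 18, 45 or 90 μM together with all-trans-retinal 385 μM. Incubated 6 h at 37 °C, then viability read by CellTiter-Glo luminescence. Mean ±SE, n=3, t-test.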

[4] = biological target: Retinoid isomerohydrolase (Bos taurus, UniProt Q28175); experiment: Inhibition of RPE65 in bovine RPE microsomes assessed as reduction in 11-cis-retinol production using all-trans-retinol as substrate pre-incubated with enzyme for 5 mins followed by further incubation with all-trans-retinol for 1 hr by normal phase HPLC analysis; parameters: species or system Retina, Microsome
Outline: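 All-trans-retinol added to the enzyme mixture and incubated 1 h at 37 °C. Quenched with methanol and extracted into hexane. Inhibition taken from the fall in 11-cis-retinol production.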

Chain of Retinoid isomerohydrolase (Q28175 whole entry): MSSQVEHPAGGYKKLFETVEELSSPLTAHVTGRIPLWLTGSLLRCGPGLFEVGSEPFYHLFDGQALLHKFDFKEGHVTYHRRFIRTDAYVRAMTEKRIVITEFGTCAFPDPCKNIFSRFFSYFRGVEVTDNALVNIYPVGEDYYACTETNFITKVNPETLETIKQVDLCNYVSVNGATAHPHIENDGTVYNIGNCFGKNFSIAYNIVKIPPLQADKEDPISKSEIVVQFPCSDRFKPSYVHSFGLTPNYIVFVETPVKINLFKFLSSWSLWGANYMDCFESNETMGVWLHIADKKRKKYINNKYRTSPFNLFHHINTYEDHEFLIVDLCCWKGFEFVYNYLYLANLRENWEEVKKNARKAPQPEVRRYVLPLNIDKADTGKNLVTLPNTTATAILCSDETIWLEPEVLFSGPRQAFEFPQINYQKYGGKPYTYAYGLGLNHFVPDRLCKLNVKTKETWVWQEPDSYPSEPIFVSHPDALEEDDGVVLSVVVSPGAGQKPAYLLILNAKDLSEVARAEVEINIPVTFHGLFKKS
Chain of Retinoid isomerohydrolase (Bos taurus) (Q28175 2-533 limits assumed): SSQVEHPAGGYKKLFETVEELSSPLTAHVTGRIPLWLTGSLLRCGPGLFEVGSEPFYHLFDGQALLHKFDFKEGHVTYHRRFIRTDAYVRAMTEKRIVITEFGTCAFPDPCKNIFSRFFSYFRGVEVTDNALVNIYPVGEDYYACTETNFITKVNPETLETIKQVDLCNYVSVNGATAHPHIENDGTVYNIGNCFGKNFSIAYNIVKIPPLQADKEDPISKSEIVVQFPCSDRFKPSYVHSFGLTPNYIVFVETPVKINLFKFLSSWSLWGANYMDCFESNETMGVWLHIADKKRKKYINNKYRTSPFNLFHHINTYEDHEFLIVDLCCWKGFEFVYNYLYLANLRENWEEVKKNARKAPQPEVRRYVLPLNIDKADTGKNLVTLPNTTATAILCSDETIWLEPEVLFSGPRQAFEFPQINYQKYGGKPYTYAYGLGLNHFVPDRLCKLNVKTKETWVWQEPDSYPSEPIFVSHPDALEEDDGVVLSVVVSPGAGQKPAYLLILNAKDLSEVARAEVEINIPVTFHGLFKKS

Row | Compound | Activity [1] | Ratio EC50 [2] | Activity [3] [%] | EC50 [4] [nM]
1 | NCCC(O)c1cccc(OCC(CCCF)CCCF)c1 (racemic) [listing 1 of 2 here] | Active | 2 | – | –
2 | NCCC(O)c1cccc(OCC(CCCF)CCCF)c1 (stereo in doubt; 14) [listing 1 of 2 here] | – | – | 100 | 196
3 | CC1=C(COc2cccc([C@H](O)CCN)c2)C(C)(C)CCC1 | Active | – | – | 323
4 | NCCC(O)c1cccc(OCC(CCCF)CCCF)c1 (stereo in doubt; 14) [listing 2 of 2 here] | Active | 2 | – | –
5 | NCCC(O)c1cccc(OCC(CCCF)CCCF)c1 (racemic) [listing 2 of 2 here] | – | – | – | 166
